pIC50, pKi: −log10 of the molar value.
Experiments:
HCT-116 = assay: cells; assay type: functional, Homo sapiens; conditions: Homo sapiens, HCT-116, 72 h
[1] = molecular target: Voltage-gated inwardly rectifying potassium channel KCNH2 (Homo sapiens, UniProt Q12809); assay: Binding affinity to human ERG
Histone deacetylase 1 = Histone deacetylase 1 (Homo sapiens, UniProt Q13547); assay type: cell-based, HEK293F
[2] = Solubility of the compound; assay type: physicochemical
Method in brief: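 Solubility determined on the bis-HCl salt, reported in mg/mL.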

Chain of Histone deacetylase 1 (Q13547 whole entry): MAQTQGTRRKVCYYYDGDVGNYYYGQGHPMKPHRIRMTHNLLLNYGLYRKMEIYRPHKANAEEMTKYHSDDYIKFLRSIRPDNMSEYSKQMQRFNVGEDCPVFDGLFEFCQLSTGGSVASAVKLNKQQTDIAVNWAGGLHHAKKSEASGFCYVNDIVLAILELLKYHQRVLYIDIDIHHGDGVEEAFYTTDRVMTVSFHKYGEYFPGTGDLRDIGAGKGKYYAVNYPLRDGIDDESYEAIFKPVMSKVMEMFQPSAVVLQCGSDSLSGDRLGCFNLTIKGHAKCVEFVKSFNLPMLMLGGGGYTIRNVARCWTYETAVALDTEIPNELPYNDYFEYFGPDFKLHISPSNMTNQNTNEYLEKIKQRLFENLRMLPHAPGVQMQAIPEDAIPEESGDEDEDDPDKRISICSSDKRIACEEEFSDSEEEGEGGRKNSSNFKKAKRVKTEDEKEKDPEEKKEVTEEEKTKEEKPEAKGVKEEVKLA
Chain of Voltage-gated inwardly rectifying potassium channel KCNH2 (Q12809 whole entry): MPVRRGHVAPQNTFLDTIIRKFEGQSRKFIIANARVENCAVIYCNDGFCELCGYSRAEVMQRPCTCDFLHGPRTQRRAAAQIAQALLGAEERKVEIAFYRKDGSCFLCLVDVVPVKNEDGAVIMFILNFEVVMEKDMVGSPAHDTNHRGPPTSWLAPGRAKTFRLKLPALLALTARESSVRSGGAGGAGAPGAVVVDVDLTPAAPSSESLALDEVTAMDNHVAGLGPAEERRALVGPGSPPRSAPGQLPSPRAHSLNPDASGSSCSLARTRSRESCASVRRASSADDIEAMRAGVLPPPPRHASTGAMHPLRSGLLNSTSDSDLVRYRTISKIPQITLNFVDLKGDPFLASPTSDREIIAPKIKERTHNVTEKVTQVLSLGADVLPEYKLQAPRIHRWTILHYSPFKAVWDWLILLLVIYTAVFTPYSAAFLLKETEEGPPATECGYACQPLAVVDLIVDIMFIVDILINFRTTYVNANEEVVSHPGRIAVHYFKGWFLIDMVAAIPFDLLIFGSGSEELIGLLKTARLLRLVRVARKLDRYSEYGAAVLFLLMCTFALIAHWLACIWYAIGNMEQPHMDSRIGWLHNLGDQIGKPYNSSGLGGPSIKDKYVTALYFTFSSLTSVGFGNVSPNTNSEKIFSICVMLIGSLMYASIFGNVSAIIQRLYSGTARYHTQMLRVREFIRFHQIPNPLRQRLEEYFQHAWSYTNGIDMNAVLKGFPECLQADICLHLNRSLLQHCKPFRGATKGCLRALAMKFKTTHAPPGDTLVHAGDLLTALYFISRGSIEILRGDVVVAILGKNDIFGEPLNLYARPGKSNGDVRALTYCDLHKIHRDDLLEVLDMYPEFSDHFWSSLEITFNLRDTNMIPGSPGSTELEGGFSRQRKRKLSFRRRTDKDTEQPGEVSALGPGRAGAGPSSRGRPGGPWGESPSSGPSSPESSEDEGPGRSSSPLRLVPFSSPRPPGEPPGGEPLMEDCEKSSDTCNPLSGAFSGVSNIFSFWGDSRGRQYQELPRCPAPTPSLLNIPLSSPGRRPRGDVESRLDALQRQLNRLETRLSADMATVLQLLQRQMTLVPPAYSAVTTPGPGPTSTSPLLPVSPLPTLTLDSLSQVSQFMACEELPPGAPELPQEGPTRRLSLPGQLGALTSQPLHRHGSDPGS

Structure (SMILES) | GI50 (HCT-116) [nM] | pKi [1] | pIC50 (Histone deacetylase 1) | solubility [2] [µg/mL]
Nc1ccc(-c2ccsc2)cc1NC(=O)c1ccc(N2CCC3(CC2)CNC(=O)O3)nc1 | 270 | < 4.52 | 7.96 | 
Cc1csc(-c2ccc(N)c(NC(=O)c3ccc(N4CCC5(CC4)CNC(=O)O5)nc3)c2)c1 | 890 | 5.70 | 7.85 | 
Nc1ccc(-c2ccccc2)cc1NC(=O)c1ccc(N2CCC3(CC2)CNC(=O)O3)nc1 | 490 | 5.47 | 7.77 | 
Nc1ccc(-c2ccc(F)cc2)cc1NC(=O)c1ccc(N2CCC3(CC2)CNC(=O)O3)nc1 | 710 | 6.21 | 7.70 | 
Cn1cc(-c2ccc(N)c(NC(=O)c3ccc(N4CCC5(CC4)CNC(=O)O5)nc3)c2)cn1 | 2120 | < 5.00 | 7.74 | 
Cn1cnc(-c2ccc(N)c(NC(=O)c3ccc(N4CCC5(CC4)CNC(=O)O5)nc3)c2)c1 | 4650 | < 5.00 | 7.29 | 
Nc1ccccc1NC(=O)c1ccc(N2CCC3(CC2)CNC(=O)O3)nc1 | 5080 | < 5.00 | 6.24 | 
Cl.Nc1ccc(-c2cccs2)cc1NC(=O)c1ccc(N2CCC3(CC2)CNC(=O)O3)nc1 |  |  |  | 1300

— ChEMBL document CHEMBL3286368, “Delayed and Prolonged Histone Hyperacetylation with a Selective HDAC1/HDAC2 Inhibitor” (ACS Med Chem Lett, 2014)
